Test results from ChEMBL document CHEMBL4130443, “Targeting breast cancer stem cells by novel HDAC3-selective inhibitors” (Eur J Med Chem, 2017).

Columns and labels:
Histone deacetylase 2 = Histone deacetylase 2 (Homo sapiens, UniProt Q92769); assay: Inhibition of human HDAC2 at 1 uM using p53 (379 to 382 residues) derived fluorogenic peptide RHKKAc
How it was run: (§1)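 Isoform profiling run by a commercial vendor with compounds at 1 µM. Values are percent inhibition, each the average of two determinations.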

[1] = biological target: Histone deacetylase 3/Nuclear receptor corepressor 2 (HDAC3/NCoR2) (Homo sapiens) (UniProt O15379+Q9Y618); assay: Inhibition of human HDAC3/NCOR2 at 1 uM using p53 (379 to 382 residues) derived fluorogenic peptide RHKKAc; format: protein-complex assay; how it was run: as §1
[2] = biological target: Histone deacetylase 4 (Homo sapiens) (UniProt P56524); assay: Inhibition of human HDAC4 at 1 uM using Boc-Lys(trifluoroacetyl)-AMC substrate; how it was run: as §1
Chain of Histone deacetylase 4 (Homo sapiens) (P56524 whole entry, the tested form may be a part): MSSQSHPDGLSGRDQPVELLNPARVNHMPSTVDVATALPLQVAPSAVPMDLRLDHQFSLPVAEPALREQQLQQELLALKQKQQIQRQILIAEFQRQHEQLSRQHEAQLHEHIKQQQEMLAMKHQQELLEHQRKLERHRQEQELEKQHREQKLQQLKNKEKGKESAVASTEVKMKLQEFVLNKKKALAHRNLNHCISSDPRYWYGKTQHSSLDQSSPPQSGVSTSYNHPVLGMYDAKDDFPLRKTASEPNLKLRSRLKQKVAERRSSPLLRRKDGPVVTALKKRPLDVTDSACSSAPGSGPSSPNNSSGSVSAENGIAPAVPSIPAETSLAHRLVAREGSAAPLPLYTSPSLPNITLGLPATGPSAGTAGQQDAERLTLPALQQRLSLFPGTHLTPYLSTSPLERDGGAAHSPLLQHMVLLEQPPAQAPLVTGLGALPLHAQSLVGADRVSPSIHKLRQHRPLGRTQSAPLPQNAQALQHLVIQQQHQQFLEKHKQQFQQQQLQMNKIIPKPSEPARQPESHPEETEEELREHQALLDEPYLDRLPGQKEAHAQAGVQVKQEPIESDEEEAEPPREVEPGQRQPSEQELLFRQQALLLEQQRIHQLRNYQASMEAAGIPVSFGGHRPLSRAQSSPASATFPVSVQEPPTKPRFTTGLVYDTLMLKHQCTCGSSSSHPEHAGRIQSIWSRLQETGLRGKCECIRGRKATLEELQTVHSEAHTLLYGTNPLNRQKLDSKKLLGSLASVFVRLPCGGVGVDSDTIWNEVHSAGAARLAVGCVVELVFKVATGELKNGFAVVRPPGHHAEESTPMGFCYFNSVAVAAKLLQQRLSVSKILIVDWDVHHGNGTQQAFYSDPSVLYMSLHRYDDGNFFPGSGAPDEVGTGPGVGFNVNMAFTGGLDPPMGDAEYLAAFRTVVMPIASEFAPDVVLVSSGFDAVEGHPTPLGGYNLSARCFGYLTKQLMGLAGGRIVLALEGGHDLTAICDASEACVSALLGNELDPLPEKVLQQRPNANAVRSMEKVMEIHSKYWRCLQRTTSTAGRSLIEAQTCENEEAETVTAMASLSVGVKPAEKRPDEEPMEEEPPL

[3] = biological target: T1, Histone deacetylase 8 (Homo sapiens) (UniProt Q9BY41); assay: Inhibition of human HDAC8 at 1 uM using p53 (379 to 382 residues) derived fluorogenic peptide RHKAcKAc; how it was run: as §1
T1 sequence (whole entry): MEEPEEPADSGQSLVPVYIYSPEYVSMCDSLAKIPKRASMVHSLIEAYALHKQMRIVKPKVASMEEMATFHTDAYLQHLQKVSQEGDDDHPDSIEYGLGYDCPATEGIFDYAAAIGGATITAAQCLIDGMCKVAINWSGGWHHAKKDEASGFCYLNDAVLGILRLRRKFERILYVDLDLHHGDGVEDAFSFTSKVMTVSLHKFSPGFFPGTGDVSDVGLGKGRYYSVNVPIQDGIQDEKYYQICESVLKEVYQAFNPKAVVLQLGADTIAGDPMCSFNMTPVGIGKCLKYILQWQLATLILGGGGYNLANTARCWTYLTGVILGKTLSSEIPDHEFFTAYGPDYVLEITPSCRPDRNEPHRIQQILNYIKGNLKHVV

MDA-MB-231 [4] = assay: Growth inhibition of human MDA-MB-231 cells incubated for 48 to 72 hrs by crystal violet staining based assay; format: functional, cell-based
How it was run: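 Cells plated at 5000/well and left overnight, then treated in 5% FBS for 24, 48 and 72 h. Washed with PBS, stained 20 min with 0.5% crystal violet in 20% methanol, stain solubilized in 2% SDS, absorbance read at 550. Growth inhibition calculated as (1-Nt/Nc) x 100 against vehicle wells. N = 6.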

MDA-MB-231 [5] = assay: Inhibition of cancer stem cell subpopulation of human MDA-MB-231 cells assessed as CD44+/CD24low subpopulation level at 0.1 to 5 uM by flow cytometry; format: functional, cell-based
How it was run: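 Cells exposed to DMSO or compound at graded concentrations, then harvested and washed in stain buffer. Stained with FITC- or phycoerythrin-conjugated anti-CD44 and anti-CD24 for 30 min on ice in the dark, resuspended in PBS, and CD44+/CD24low fraction read by flow cytometry.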

Chain of Histone deacetylase 2 (Q92769 whole entry, the tested form may be a part, canonical isoform): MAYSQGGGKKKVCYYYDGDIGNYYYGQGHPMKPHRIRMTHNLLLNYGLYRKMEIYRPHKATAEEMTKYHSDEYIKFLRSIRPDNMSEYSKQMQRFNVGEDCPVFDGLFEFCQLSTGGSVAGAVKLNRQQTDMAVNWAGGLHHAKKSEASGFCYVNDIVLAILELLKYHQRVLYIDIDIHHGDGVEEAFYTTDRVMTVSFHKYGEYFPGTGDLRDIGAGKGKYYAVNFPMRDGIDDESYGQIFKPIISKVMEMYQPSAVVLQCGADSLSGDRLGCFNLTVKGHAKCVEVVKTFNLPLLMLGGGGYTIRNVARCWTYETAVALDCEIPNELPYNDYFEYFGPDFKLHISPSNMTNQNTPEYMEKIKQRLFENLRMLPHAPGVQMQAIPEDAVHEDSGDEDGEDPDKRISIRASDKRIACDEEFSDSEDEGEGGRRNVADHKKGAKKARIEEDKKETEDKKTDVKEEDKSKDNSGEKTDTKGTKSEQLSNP

Compound: CC(C)(C(=O)Nc1ccc(C(=O)Nc2ccc(F)cc2N)cc1)c1ccccc1
- inhibition (Histone deacetylase 2): 5%
- inhibition [1]: 87%
- inhibition [2]: 0%
- inhibition [3]: 0%
- IC50 (MDA-MB-231 [4]): ≥ 10 µM
- inhibition (MDA-MB-231 [5]): Dose-dependent effect
